{"data": "Measurements from different studies", "target": "Aurora kinase C (AURKC, Homo sapiens, UniProt Q9UQB9)", "One construct used (Q9UQB9 1-309)": "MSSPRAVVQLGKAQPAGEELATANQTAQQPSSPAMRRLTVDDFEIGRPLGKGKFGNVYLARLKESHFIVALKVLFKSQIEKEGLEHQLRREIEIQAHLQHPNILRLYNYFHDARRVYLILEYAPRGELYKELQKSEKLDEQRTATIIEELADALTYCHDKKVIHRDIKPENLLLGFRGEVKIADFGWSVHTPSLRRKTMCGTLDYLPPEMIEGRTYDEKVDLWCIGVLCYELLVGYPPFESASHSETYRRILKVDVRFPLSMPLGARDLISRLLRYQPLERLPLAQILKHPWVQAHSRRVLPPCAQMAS", "note": "Compare with care: the assays were run in different laboratories."}
{"SMILES": "COc1cc2nccc(Oc3ccc(NC(=O)c4c5n(n(-c6ccc(F)cc6)c4=O)CCCC5)cc3)c2cc1OC", "assay": "enzyme activity, inhibitor", "conditions": "0.1 µM", "measurement": "inhibition", "value": "24%"}
{"SMILES": "COc1cc(Cl)c(C(=O)N[C@@H](CN[C@H]2CC[C@@H](N)CC2)Cc2ccc(C#N)cc2)cc1-c1ccc(CN[C@H](C)c2ccc(C)cc2)o1", "assay": "enzyme activity, inhibitor", "conditions": "1 µM", "measurement": "remaining activity", "value": "94%"}
{"SMILES": "CC(C)CC(=O)N1CCc2nc(-c3ccc(Br)cc3)nc(N(C)Cc3ccccc3)c2C1", "assay": "cell-free assay, competition with immobilised ligand", "conditions": "0.1 µM", "measurement": "remaining binding", "value": "100%"}
{"SMILES": "CC(C)(C)c1nc2c(s1)c1nc(N)ncc1c1ccc(NS(=O)(=O)c3c(F)cccc3F)c(F)c12", "assay": "enzyme activity, inhibitor, radiometric", "conditions": "1 µM", "measurement": "remaining activity", "value": "104%"}
{"SMILES": "COc1cc2ncnc(Nc3ccc(Oc4ccccc4)cc3C)c2cc1OC", "assay": "enzyme activity, inhibitor", "conditions": "1 µM", "measurement": "inhibition", "value": "1%"}
{"SMILES": "O=C(NS(=O)(=O)c1ccc(NCC2CCOCC2)c([N+](=O)[O-])c1)c1ccc(N2CCN(Cc3ccc(C(F)(F)F)cc3-c3ccc(Cl)cc3)CC2)cc1Oc1cnc2[nH]ccc2c1", "assay": "cell-free assay, competition with immobilised ligand", "conditions": "1 µM", "measurement": "remaining binding", "value": "97%"}
{"SMILES": "Cc1ccc(C(=O)NCc2ccsc2)cc1C#Cc1cn(C(C)C)c2ncnc(N)c12", "assay": "enzyme activity, inhibitor", "conditions": "1 µM", "measurement": "activity vs control", "value": "81%"}
{"SMILES": "O=C(NCc1ncc(C(F)(F)F)cc1Cl)c1ccc2c(c1)C1(CCS(=O)(=O)CC1)[C@@H](C1CC1)N2S(=O)(=O)c1ccc(F)cc1", "assay": "cell-free assay, competition with immobilised ligand", "conditions": "1 µM", "measurement": "remaining binding", "value": "80%"}
{"SMILES": "CCN(CC)c1ccc(C2=NNC(=O)CC2C)cc1[N+](=O)[O-] (centres unmarked)", "assay": "enzyme activity, inhibitor", "conditions": "10 µM", "measurement": "remaining activity", "value": "122%"}
{"SMILES": "Nc1ncnc2occ(-c3ccc(NC(=O)Nc4cc(C(F)(F)F)ccc4F)cc3)c12", "assay": "cell-free assay", "conditions": "20 µM", "measurement": "remaining signal", "value": "2.7%"}
{"SMILES": "O=C(Nc1cnn(-c2csc(C(=O)NC3COC3)c2)c1)Nc1c(F)cccc1Cl", "assay": "enzyme activity, inhibitor", "conditions": "5 µM", "measurement": "remaining activity", "value": "58.5%"}
{"SMILES": "CS(=O)(=O)CCNCc1ccc(-c2ccc3ncnc(Nc4ccc(OCc5cccc(F)c5)c(Cl)c4)c3c2)o1", "assay": "cell-free assay", "conditions": "0.5 µM", "measurement": "remaining signal", "value": "90.9%"}
{"SMILES": "CCC(=O)N[C@H]1CC[C@@H](C(=O)N(C)c2ccc(-c3nc4ccccc4o3)cc2)C1", "assay": "cell-free assay, competition with immobilised ligand", "conditions": "1 µM", "measurement": "remaining binding", "value": "100%"}
{"SMILES": "O=C1NC(=O)c2cc(Nc3ccc(F)cc3)c(Nc3ccc(F)cc3)cc21", "assay": "cell-free assay", "conditions": "0.5 µM", "measurement": "remaining signal", "value": "90.8%"}
{"SMILES": "Cc1cnc(NC2CCOCC2)nc1-n1cnc(C(=O)NC(CN)c2cc(F)cc(Cl)c2)c1 (centres unmarked)", "assay": "enzyme activity, inhibitor, radiometric", "conditions": "1 µM", "measurement": "remaining activity", "value": "67%"}
{"SMILES": "Cc1ccc(C(=O)Nc2ccc(CN3CCN(C)CC3)c(C(F)(F)F)c2)cc1C#Cc1cnc2cccnn12", "assay": "enzyme activity", "conditions": "23.5 nM", "measurement": "remaining activity", "value": "94%"}
{"SMILES": "O=C(O)[C@H]1[C@H](Cn2nnc3ccccc3c2=O)CC[C@@H]1C(=O)c1ccc(OCCC2CCOCC2)cc1", "assay": "cell-free assay, competition with immobilised ligand", "conditions": "1 µM", "measurement": "remaining binding", "value": "79%"}
{"SMILES": "O=C1Nc2ccc(Cl)cc2C1=Cc1cc(Cl)c(O)c(Cl)c1", "assay": "cell-free assay", "conditions": "0.5 µM", "measurement": "remaining signal", "value": "78.6%"}
{"SMILES": "CS(=O)(=O)NCC[C@H](NC(=O)c1cncc2c1cnn2-c1ccc(F)cc1)c1ccnc(S(C)(=O)=O)c1", "assay": "cell-free assay, competition with immobilised ligand", "conditions": "1 µM", "measurement": "remaining binding", "value": "92%"}
{"SMILES": "CNC(=O)c1cc(Oc2ccc(NC(=O)Nc3ccc(Cl)c(C(F)(F)F)c3)cc2)ccn1", "assay": "cell-free assay", "conditions": "0.5 µM", "measurement": "remaining signal", "value": "106%"}
